# OX1R antag-1: blocks the human orexin 1 receptor. O43613. CHO/OX1R cells, Fluo-8 calcium fluorescence, orexin A. inhibition, % at 5 µM. 0.43% of 330,000 active. AID 434989;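 active means inhibition above its plate's threshold, mean inhibition of all tested compounds on the plate plus 3 SD, cut at about 37% in these data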;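 further: 0% = orexin A challenge wells and 100% = SB-334867-A antagonist wells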
# Target sequence (O43613 whole entry, looked up): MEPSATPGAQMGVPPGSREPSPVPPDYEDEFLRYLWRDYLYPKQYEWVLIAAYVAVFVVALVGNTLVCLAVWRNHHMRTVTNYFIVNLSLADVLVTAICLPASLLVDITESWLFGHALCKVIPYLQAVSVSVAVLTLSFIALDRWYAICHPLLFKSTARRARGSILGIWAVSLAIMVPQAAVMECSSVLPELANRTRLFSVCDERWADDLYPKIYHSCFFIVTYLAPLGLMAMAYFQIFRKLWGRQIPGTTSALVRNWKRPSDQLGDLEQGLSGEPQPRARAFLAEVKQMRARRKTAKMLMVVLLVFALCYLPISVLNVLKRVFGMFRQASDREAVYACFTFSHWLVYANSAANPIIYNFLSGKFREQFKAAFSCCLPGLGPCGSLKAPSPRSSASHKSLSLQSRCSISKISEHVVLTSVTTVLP
# TAAR1 antagonist: human TAAR1 antagonism; AID 624466; CHO RD-HGA16 TAAR1, Fluo-8 calcium fluorescence, antagonist; 1.5% of 360,000 active; Q96RJ0; inhibition, % at 3 µM;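 active means inhibition above a per-plate cutoff, the mean inhibition of test compounds on that plate plus 3 SD, cut at about 49% in these data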;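 further: 0% = DMSO plus EC80 beta-PEA response and 100% = DMSO alone without agonist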
#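 Assay system: RD-HGA16 CHO cells with stable hTAAR1 and Gα16 / Reagent: EC80 β-phenethylamine stimulus / Doses: 3 µM, single point / Timing: dye loading 75 min at 37 °C, then 30 min room temperature / Measured by: Fluo-8 intracellular calcium dye fluorescence, real-time kinetic reads / Controls: vehicle wells and EC80 agonist wells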
# CHO parental Ca: counter-screen: ATP calcium response change in parental CHO cells; inhibition, % at 5.6 µM; 0.63% of 330,000 active; parental CHO-K1, ATP-induced calcium, Fluo-8 fluorescence;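 active means inhibition above that plate's mean sample inhibition plus 3 SD, cut at about 26% in these data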;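 further: 0% = ATP-challenged DMSO wells and 100% = DMSO wells without ATP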
#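 Material – parental CHO cells · Reagent – ATP stimulus · Compound – single nominal dose of 5.6 µM per compound · Detection – Fluo-8 fluorescence · Read-out basis – percent inhibition of calcium signal · Controls – ATP-challenged DMSO wells low, unchallenged DMSO wells high · Repeats – no replicates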
# GalR3 antagonist: antagonists of human GalR3; inhibition, % at 3 µM; O60755; 0.44% of 360,000 active; HEK293 GalR3-CNG cAMP membrane potential fluorescence; galR3 body fused to GalR1 C-terminus;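 active means inhibition above the screen-wide average plus 3 SD, cut at about 13% in these data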;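 further: forskolin and galanin both at EC90 stimulate the cells; cAMP rise reported by CNG channel membrane potential dye signal; 0% = forskolin plus galanin with DMSO and 100% = forskolin alone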
# Target sequence (O60755 1-299 limits assumed): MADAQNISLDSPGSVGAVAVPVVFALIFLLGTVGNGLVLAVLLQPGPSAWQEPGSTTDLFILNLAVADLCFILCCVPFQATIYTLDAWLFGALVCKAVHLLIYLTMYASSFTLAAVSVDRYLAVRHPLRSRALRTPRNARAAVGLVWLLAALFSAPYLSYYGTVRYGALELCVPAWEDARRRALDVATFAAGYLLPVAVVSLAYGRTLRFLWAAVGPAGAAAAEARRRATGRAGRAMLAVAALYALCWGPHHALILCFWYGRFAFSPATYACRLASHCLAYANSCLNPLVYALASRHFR
# OX1R antag-2: blocks the human orexin 1 receptor; O43613; OX1R-expressing cells, FRET antagonist read-out; inhibition, % at 6.6 µM; 1.8% of 330,000 active; AID 485270; in the data active means inhibition mostly above about 38%, no sharp cut-off; inactive means mostly below about 40%;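 further: 0% = agonist challenge alone and 100% = reference antagonist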
# TAAR1 ag: human TAAR1 agonism; CHO RD-HGA16 TAAR1, Fluo-8 calcium fluorescence; vehicle wells 0%, saturating PEA agonist 100%; Q96RJ0; AID 624467; activation, % at 3 µM; 0.99% of 360,000 active;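 active means activation above the mean activation of all test compounds in the run plus 3 SD, cut at about 38% in these data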
#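 System: CHO RD-HGA16 cells carrying human TAAR1 plus Gα16; Incubation: 17-24 h seeding, 75 min 37 °C dye, 30 min RT; Measured by: Fluo-8 fluorescence, 5 s baseline then 140 s kinetic read; Control set: DMSO and PEA EC100; Replication: single well for each compound.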
# TAAR1 ag confirm: confirmation of human TAAR1 agonists | shares compounds with TAAR1 ag | CHO RD-HGA16 TAAR1, Fluo-8 calcium fluorescence; scaled: DMSO 0%, maximal phenethylamine 100% | activation, % at 3 µM | 82% of 2,400 active;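 active means activation above a cutoff set at the run's mean compound activation plus 3 SD, cut at about 39% in these data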
# Ga16 ag counter: nonselective agonism, TAAR1 counter-screen | shares compounds with TAAR1 ag | activation, % at 3 µM | AID 651787 | CHO-Ga16 parental, Fluo-8 calcium fluorescence; normalized to maximal ATP response, DMSO zero | 50% of 2,400 active;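 active means activation above the run cutoff, the mean activation over all tested wells plus 3 SD, cut at about 12% in these data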;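 further: 0% = DMSO wells and 100% = maximal ATP response on the peak over basal ratio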
# TAAR1 desensitize: counter-screen for human TAAR1 agonists: agonists that desensitize TAAR1; shares compounds with TAAR1 ag; CHO RD-HGA16 hTAAR1, Fluo-8 calcium, beta-PEA response inhibition; inhibition, % at 3 µM; 46% of 2,400 active; AID 651951;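 active means inhibition above the run cutoff, the mean inhibition of all test compounds plus 3 SD, cut at about 49% in these data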;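 further: beta-PEA stimulus applied at its EC80; loss of beta-PEA calcium signal after compound pretreatment read as receptor desensitization; 0% = DMSO with beta-PEA at EC80 and 100% = DMSO alone without agonist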
# Ga16 nonsel ant: counter-screen for TAAR1 agonists: nonselective Ga16 antagonists; shares compounds with TAAR1 ag; CHO-Ga16 ATP-induced calcium, Fluo-8 fluorescence; inhibition, % at 3 µM; 39% of 2,400 active; AID 651952;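 active means inhibition above the plate's mean compound inhibition plus 3 SD, computed per plate, cut at about 22% in these data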;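 further: 0% = EC80 ATP with DMSO and 100% = DMSO wells without ATP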
# * marks the source's active call; other numbers are inactive results; · = not tested or not shown. Shown are actives, neighbours in structure and some others; about 4.2% of the full set was active somewhere.
SMILES,OX1R antag-1,TAAR1 antagonist,CHO parental Ca,GalR3 antagonist,OX1R antag-2,TAAR1 ag,TAAR1 ag confirm,Ga16 ag counter,TAAR1 desensitize,Ga16 nonsel ant
CCOC(=O)N1CCN(Cc2nc(N)nc(Nc3ccc(OC)cc3)n2)CC1,-19,-10,-1,-6,2,7,·,·,·,·
Cc1ccccc1C(=O)NNC(=S)NC(=O)c1ccc(Cl)cc1Cl,23,109*,2,-2,13,181*,132*,103*,104*,81*
O=C(Cc1cccs1)Nc1ccc(-c2nnn(CC(=O)N3CCOCC3)n2)cc1,-11,·,6,·,3,·,·,·,·,·
CC(=O)c1ccccc1NC(=O)CN1C(=O)CS/C1=C\c1nc(-c2ccc(C)cc2)cs1,-20,-1,-8,-5,10,10,·,·,·,·
N#Cc1nc(-c2ccc(OCc3ccc(Cl)cc3)cc2)oc1NCc1cccnc1,7,3,-7,-4,24,4,·,·,·,·
CN(C)CCNc1ncnc2c1ncn2[C@H]1CN(Cc2ccccc2)C[C@@H](CO)O1,·,-9,·,-5,·,1,·,·,·,·
O=c1nc(N2CCCCC2)nc(Nc2ccccc2)[nH]1,3,69*,-5,-3,9,66*,73*,1,80*,8
CCCCn1nnc(NC(=O)c2ccc(-c3cccc([N+](=O)[O-])c3)o2)n1,-33,·,-26,·,51,·,·,·,·,·
COc1ccc(CC(N)c2csc(Nc3ccc(C(C)=O)cc3)n2)cc1 (stereo not drawn),·,-4,·,-5,·,19,·,·,·,·
Cc1ccc(S(=O)(=O)N2CC3(O)CN(C(=O)OC(C)C)N(C(=O)OC(C)C)CC3(OC(=O)Nc3cccs3)C2)cc1 (stereo not drawn),·,41,·,-8,·,5,·,·,·,·
CCN=C1NC(c2ccc(Cl)cc2)C(C(=O)OC)=C(C)N1Cc1cccc(C(F)(F)F)c1 (stereo not drawn),·,74*,·,-2,·,56*,65*,35*,82*,59*
COc1cc(O)c2c(c1)OC(C)(C)CC2=O,2,-1,-3,-2,4,0,·,·,·,·
COc1cc(=O)n(C)c2cc(N(C)C)ccc12,-4,1,-8,-4,14,3,·,·,·,·
CC(C)(C)NC(=O)NC(=O)CN1CCCCC1,-4,7,-9,6,2,1,·,·,·,·
CC1(C)CC(=O)C(C(C2=C(O)CC(C)(C)CC2=O)c2ccc(Br)s2)C(=O)C1 (stereo not drawn),-19,19,-17,-1,10,51*,22,34*,42,27*
CCCCN1C(=O)C(O)(CC(=O)c2c(C)coc2C)c2ccccc21 (stereo not drawn),-34,6,-22,-2,12,6,·,·,·,·
CC(=O)c1cc(Cl)ccc1OCC(=O)NC1CCCC1,·,4,·,-2,·,0,·,·,·,·
COC(=O)c1[nH]c2ccccc2c1NC(=O)CN1CCCCCC1,-19,18,-2,-6,7,5,·,·,·,·
OCC1COC(c2ccccc2)=N1 (stereo not drawn),·,-14,·,-2,·,39*,6,2,10,12
COc1ccc(C(=O)Nc2cc(S(=O)(=O)N3CCCCC3)ccc2C)cc1,·,1,·,-7,·,3,·,·,·,·
O=C(Nc1ccc(OCCO)cc1)c1csc([C@@H]2O[C@H](CO)[C@H](O)[C@H](O)[C@H]2O)n1,·,-17,·,-9,·,3,·,·,·,·
COC(=O)C1=C(C)N(Cc2cccc(C(F)(F)F)c2)C(=NCc2ccc(OC)cc2)NC1c1ccccc1 (stereo not drawn),·,59*,·,-6,·,51*,38*,25*,32,45*
COc1ccc(CC(=O)NC(=S)Nc2cccc(C)c2)cc1,-1,49*,1,4,-7,82*,71*,50*,52*,45*
O=C(Nc1c(F)cc(F)cc1Br)c1cc(-c2ccco2)on1,-17,10,11,-5,2,55*,56*,8,35,8
S=C1SCN(CCc2ccccc2)CN1CCc1ccccc1,·,86*,·,1,·,82*,90*,5,92*,15
SMILES,OX1R antag-1,TAAR1 antagonist,CHO parental Ca,GalR3 antagonist,OX1R antag-2,TAAR1 ag,TAAR1 ag confirm,Ga16 ag counter,TAAR1 desensitize,Ga16 nonsel ant
Cc1ccc(CSc2sc(C(=O)c3ccccc3)c(N)c2C#N)cc1,-15,14,-21,5,24,5,·,·,·,·
NC1CCN(c2nc3c(cc2F)c(=O)c(C(=O)O)cn3-c2ccc(F)cc2F)C1 (stereo not drawn),-11,-18,-4,3,10,2,·,·,·,·
O=C(O)C1C2C=CC(O2)C1C(=O)NC1CCCc2ccccc21 (stereo not drawn),-13,-16,4,-4,16,55*,49*,2,6,9
O=C(NCCc1ccccc1)C(=O)NCC1OCCN1S(=O)(=O)c1ccc([N+](=O)[O-])cc1 (stereo not drawn),-6,28,-9,0,24,47*,73*,2,22,9
O=C1C(CCc2ccccc2)ON=C(c2cnccn2)N1Cc1ccc(F)cc1 (stereo not drawn),·,30,·,5,·,0,·,·,·,·
CCN(CC)S(=O)(=O)c1ccc(C(=O)NCCSc2c[nH]c3ccccc23)cc1,-29,86*,-8,·,16,55*,1,3,16,17
O=c1cnnc(Nc2cccc(F)c2)[nH]1,-15,37,-2,-9,20,64*,74*,0,48,12
CCCCCN=C(C)c1c(O)c2ccccc2oc1=O,-15,16,-3,0,35,58*,58*,2,12,2
CCN1C(=O)[C@H]2[C@@H](c3ccc(C)cc3)N3C(=O)N(c4ccc(C)cc4)C(=O)[C@@]3(Cc3ccc(Cl)cc3)[C@H]2C1=O,-32,28,-20,-9,14,18,·,·,·,·
COc1cc(CNCCc2ccccc2)cc(Br)c1OCC(=O)Nc1ccccc1C,-11,59*,-13,-12,8,88*,92*,21*,76*,34*
